In all, about 2,500 compounds went through this assay and about 460 (18%) were called active.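 The calls were made as follows: active = mean activation above a cutoff of low control average plus 3 SD from the earlier screen (cut at about 12% in these data); inactive = the rest.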 These entries were drawn from the full list.
Test: IANBD-channel fluorescence artefacts in buffer – biochemical, artefact control for cardiac RTF calcium sensitizer project, confirmation (AID 504382)
Settings: IANBD fluorescence interference counterscreen, EC20 Ca2+, at 7.2 µM, active compounds read high, scaled: EC20 calcium 0, EC100 calcium 100
Summary of the method: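 Medium: MOPS buffer, 190 mM, with KCl, MgCl2, EGTA, NTA, DTT, pH 7.20; Dosing: one dose of 7.2 µM, 0.7% DMSO; Probe or stimulus: calcium at EC20 level, 0.472 mM final; Incubation: 15 min, 25 °C; Evaluation: compound fluorescence interference relative to control well signal range; Signal: fluorescence, 480/540 nm.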

| Structure (SMILES) | fluorescence artifact activation |
| --- | --- |
| CCN(CC)c1ccc(/C=C/c2cc(-c3ccccc3)c3ccccc3n2)cc1 | 3.44% (inactive) |
| CN(C)CCCN1C(=O)c2cccc3c([N+](=O)[O-])ccc(c23)C1=O | 14.2% (active) |
| Cn1c(-c2ccc(C=O)s2)nc2c3ccccc3c3ccccc3c21 | 5.75% (inactive) |
| CCOC(=O)/C(=C/C=C1\Sc2ccccc2N1CC)C(C)=O | 51.3% (active) |
| Brc1ccc(-c2noc(-c3ccccn3)n2)o1 | 0.61% (inactive) |
| CCOCCn1c(CN2CCN(CC)CC2)nc2c1c(=O)n(C)c(=O)n2C | 21.1% (active) |
| CCN(CC(=O)Nc1c(F)cccc1F)C(=O)CNC(=O)COc1ccccc1 | -0.06% (inactive) |
| N#CC1(C#N)CC(C=O)=C(N)C1(C#N)CC(=O)c1ccc(F)cc1 (centres undefined) | 2.93% (inactive) |
| CCOc1ccccc1N1CCN(CC(=O)N(CC(C)C)c2c(N)n(CC(C)C)c(=O)[nH]c2=O)CC1 | 13.8% (active) |
| O=C1N/C(=C\c2ccc(N3CCOCC3)c(F)c2)C(=O)N1Cc1ccccc1 | 0.25% (inactive) |
| O=C(Cc1nc2ccccc2[nH]c1=O)c1ccccc1 | 0.01% (inactive) |
| O=C(CCN1C(=O)/C(=C/c2ccccc2)SC1=S)NNC(=O)c1cccnc1 | 0.24% (inactive) |
| CC(C)=CCC/C(C)=C/Cc1c(O)ccc(C(=O)/C=C/c2ccc(O)cc2)c1O | 177% (active) |
| O=C1NC(c2cccc([N+](=O)[O-])c2)Oc2ccccc21 (centres undefined) | -0.04% (inactive) |
| OCCNCc1cccc(OCc2ccc(Cl)cc2)c1 | 61% (active) |
| Cc1cc2cc(C=C(C#N)C#N)c(Cl)nc2cc1C | -0.03% (inactive) |
| Cn1c(C(=O)NCCCN2CCCCCC2)cc2c(=O)n(C)c3ccccc3c21 | 3.34% (inactive) |
| COC(=O)c1sccc1NC(=O)CSCC(=O)O | 0.05% (inactive) |
| O=C(Cn1c(=O)c(=O)n(Cc2ccccc2)c2ccc(Cl)cc21)Nc1ccc(F)cc1F | 0.95% (inactive) |
| CN(C)CCN(C)Cc1c2ccccc2c(CN(C)CCN(C)C)c2ccccc12 | 8.32% (inactive) |
| CC1(C)CC(CC(=O)Nc2nccs2)(c2ccccc2)CCO1 (centres undefined) | 239% (active) |
| CCC1(C)COC(c2ccc(OC)c(OC)c2)OC1 (centres undefined) | 0.06% (inactive) |
| O=C(c1ccccc1)N1CCN(CC#CC2(O)CCCCC2)CC1 | -0.05% (inactive) |

| Structure (SMILES) | fluorescence artifact activation |
| --- | --- |
| COc1ccc2noc3c2c1C(=O)c1ccccc1-3 | 0.01% (inactive) |
| COc1cccc(C2CC(c3ccccc3)n3ncnc3N2)c1 (centres undefined) | 7.41% (inactive) |
| O=c1[nH][nH]c(C(F)(F)F)c1C=Nc1cccc(Cl)c1 | 1.19% (inactive) |
| COc1ccc(/C=C2\SC(=O)N(CCC(=O)N3CCN(C)CC3)C2=O)cc1 | -0.03% (inactive) |
| CCOc1ccc(NC(=O)c2cccc(OC(=S)N3CCOCC3)c2)cc1 | 0% (inactive) |
| CC(C)N1CC=C2C(C#N)=C(N)C(C#N)(C#N)C(c3ccccc3)C2C1 (centres undefined) | 0.48% (inactive) |
| CN1CCc2c(sc3c2C(=O)NC(c2cccs2)N3)C1 (centres undefined) | 0.27% (inactive) |
| S=C1NC2=C(CCCC2=C2SCCCS2)C(c2ccccc2)N1 (centres undefined) | 0.29% (inactive) |
| O=C(C1=NN(c2ccccc2)C2C(=O)N(c3ccccc3)C(=O)C12)c1ccccc1 (centres undefined) | -0.1% (inactive) |
| CCCCN(C(=O)c1ccc2c(c1)OCCO2)c1c(N)n(CCCC)c(=O)[nH]c1=O | -0.02% (inactive) |
| O=C1CCCC(=NNC(=O)c2cc3ccccc3cc2O)C1 | 0.08% (inactive) |
| CCn1c(SCC(=O)NNC(=O)c2ccco2)nnc1-c1ccco1 | -0.04% (inactive) |
| O=C1OCC/C1=C\c1ccccc1O | -0.06% (inactive) |
| CC1CN(c2ccc(NS(=O)(=O)c3ccccc3)cc2C(=O)O)CC(C)O1 (centres undefined) | 31.9% (active) |
| N=C1/C(=C\c2coc3ccccc3c2=O)C(=O)N=C2SC(c3ccncc3)=NN12 | 7.67% (inactive) |
| CCOC(=O)[C@H]1[C@H]2COc3ccccc3[C@@H]2N2C(=O)CN(Cc3ccc(C)cc3)C(=O)[C@@]12C | 0.38% (inactive) |
| Cc1ccc(CNC(=O)c2cccc3c2C(=O)c2ccc(N4CCCCC4)cc2S3(=O)=O)cc1 | -0.01% (inactive) |
| COc1ccc(C(=O)Cn2cnc3ccccc3c2=O)cc1OC | 0.22% (inactive) |
| O=c1oc2c(CN3CCCCC3)c(O)ccc2cc1-c1nc2ccccc2[nH]1 | 60.5% (active) |
| O=C(O)C1=C[C@H](c2ccccc2)C[C@H](OCc2ccc(CO)cc2)O1 | 0.07% (inactive) |
| O=c1nc2c(O)cccn2c2c1c(=O)[nH]c1ccccc12 | 0.02% (inactive) |
| N#Cc1cccc(NC(=S)Nc2ccccc2)c1 | 0.03% (inactive) |
| CCc1cc(C(=O)Nc2ccc(OC)nc2)sc1C | -0.03% (inactive) |

| Structure (SMILES) | fluorescence artifact activation |
| --- | --- |
| CCC(CO)[n+]1c(C)cc(/C=C2\Sc3ccccc3N2Cc2ccccc2)cc1C (centres undefined) | 0.01% (inactive) |
| N#CC12COC3(CCCCC3C1(C#N)C#N)OC2=N (centres undefined) | 0.14% (inactive) |
| CCCn1c(CN2CCN(C(=O)OCC)CC2)nc2cc(NC(=O)CC)ccc21 | 0.01% (inactive) |
| CC1=C(C(=O)OCCCCCl)C(c2cc3c(cc2Br)OCO3)NC(=O)N1 (centres undefined) | -0.02% (inactive) |
| COc1ccc2c(Cl)c(C(=O)N/N=C3\CCCC(=O)C3)sc2c1 | 16.2% (active) |
| CCOC(=O)/C(=C/C=C1\Sc2cc(OCC)c(OCC)cc2N1CC)C(C)=O | 5.45% (inactive) |
| CCN1C(=O)/C(=C\C=C2/C=CC=CN2CC)SC1=S | 104% (active) |
| COC(=O)CCCNC(=O)CCc1nnc(-c2ccc(-c3ccccc3)cc2)o1 | -0.05% (inactive) |
| O=S(=O)(c1ccc(NC(=S)Nc2ccccc2)cc1)N1CCOCC1 | 0.1% (inactive) |
| COC(=O)C[n+]1cccc2ccccc21 | 81.3% (active) |
| Cc1ccccc1OCCC(=O)Nc1cc(S(=O)(=O)N2CCCCC2)ccc1N1CCN(C)CC1 | 4.83% (inactive) |
| Clc1ccccc1/C=N/NC1=Nc2cccc3cccc1c23 | 0.08% (inactive) |
| NS(=O)(=O)c1ccc(NCc2c(F)cccc2Cl)cc1 | 24.7% (active) |
| N#Cc1cc(C(=O)c2cc(F)ccc2O)cn(-c2nccs2)c1=O | 0.01% (inactive) |
| Cc1ccc(/C=C2\Oc3c(ccc(O)c3CN3CCN(CCO)CC3)C2=O)cc1 | 4.11% (inactive) |
| CCn1c(O)c(/C=N/N=C/c2ccccc2)c2ccc(C3=NNC(=O)CC3)cc21 | 0.02% (inactive) |
| Cn1cc(/C=C2\SC(=S)N(NC(=O)c3cccc(Cl)c3)C2=O)c2ccccc21 | 17% (active) |
| CN(CC(=O)NCc1ccc(Cl)cc1)S(=O)(=O)c1cccc2cccnc12 | 0.14% (inactive) |
| Cn1cccc1Cc1nnc(SCC(=O)Nc2ccc(F)cc2F)n1-c1ccc(F)cc1 | 1.86% (inactive) |
| CCOC(=O)c1c(C#N)c(SCC(=O)Nc2ccc(OC)cc2)nc2c1CN(CC)CC2 | 25.1% (active) |
| C=CCN1C(=O)c2ccccc2NC1c1cc(Br)cs1 (centres undefined) | 7.88% (inactive) |
| CC1(C)C2CCC(C2)C1(C)N=C1OC(CCl)CS1 (centres undefined) | 1.52% (inactive) |
| Cc1cccc(CSc2ccc(-c3ccco3)nn2)c1 | 0.5% (inactive) |

| Structure (SMILES) | fluorescence artifact activation |
| --- | --- |
| CCCCc1ccc(NC(=O)c2cnccn2)cc1 | 9.08% (inactive) |
| Cc1ccc(NC(=O)/C(C#N)=C/c2ccc(C)s2)c(C)c1 | 0.06% (inactive) |
| COC(=O)CCCCCN1C(=O)/C(=C\c2ccncc2)SC1=S | -0.01% (inactive) |
| CC(C)(Cc1cccc(CC(C)(C)C(=O)O)c1)C(=O)O | 0.07% (inactive) |
| N#CC1=C(N)OC2=C(CC/C2=C\c2ccccc2)C1c1ccccc1 (centres undefined) | 1.94% (inactive) |
| Cn1cccc1/C=C1\SC(=S)N(NC(=O)c2ccc(Cl)cc2)C1=O | 0.86% (inactive) |
| CC1CN(CCCCOc2ccc3ccccc3c2)CC(C)O1 (centres undefined) | 0.12% (inactive) |
| CCN(C(=O)CSc1nnc(COc2ccccc2F)n1N)c1c(N)n(Cc2ccccc2)c(=O)[nH]c1=O | 382% (active) |
| COc1ccc(C2NN=C(c3c[nH]c4ccccc34)C2O)cc1 (centres undefined) | 8.63% (inactive) |
| O=C(NCc1ccccc1Cl)c1ccc2nc[nH]c2c1 | -0.08% (inactive) |
| O=C(Nc1ccccc1OC(=O)c1ccccc1)c1ccccc1 | 45% (active) |
| COc1cccc(C2C(C#N)=C(N)Oc3cc(C)oc(=O)c32)c1OC (centres undefined) | 6.53% (inactive) |
| COc1ccc(C2C(C(=O)c3ccccc3)N3c4ccccc4C=CC3C2[N+](=O)[O-])cc1 (centres undefined) | 10.3% (inactive) |
| O=C(NCc1ccco1)/C(=C\c1ccco1)NC(=O)c1ccc(Br)o1 | 24.4% (active) |
| NC(=O)c1ccccc1N/C=C/C(=O)c1ccc(Cl)cc1Cl | 1.35% (inactive) |
| CCN1/C(=C\c2ccc3cc(C)ccc3[n+]2CC)Sc2cc(C)c(C)cc21 | 0.1% (inactive) |
| COc1ccc(CNc2nn[nH]n2)cc1OC | 2.6% (inactive) |
| O=C(c1c[nH]c(C(=O)C(Cl)(Cl)Cl)c1)c1c(F)cccc1F | 1460% (active) |
| CCN(CC)c1ccc2cc(S(=O)(=O)c3ccc(C)cc3)c(=O)oc2c1 | 9.02% (inactive) |
| CCOC(=O)c1ccc(N2C(=O)C3C(C2=O)C(C(=O)c2ccc(Cl)cc2)N2CCCC32)cc1 (centres undefined) | 1.5% (inactive) |

— PubChem BioAssay AID504382 (The Scripps Research Institute Molecular Screening Center, 2011)
